# Screening data from PubChem.
# JMJD2C inh: human JMJD2C demethylase inhibition. Q9H3R0. GST-JMJD2C(1-420) H3K9me3 demethylation, DELFIA europium. inhibition, % at 2.35 µM. actives 0.069% (n = 330,000);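 active = more than half of a compound's replicate wells show inhibition beyond 50%, single wells judged on their own value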;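 also: signal counts dimethyl H3K9 product captured on neutravidin plate; 0% = median of DMSO wells and 100% = 0.3 times that DMSO median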
# GC-B act: GC-B (human) receptor activation | P20594 | HEK293-GC-B cells, CNP EC30, cGMP TR-FRET; 0% at EC30 CNP, 100% saturating CNP | activation, % at 10 µM | actives 0.11% (n = 370,000) | AID 1920062;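 active = activation at 10 µM reaching about 35% in either raw or pattern-adjusted values, limit read from the data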
# NPR1 activator: GC-A (human) enzyme activation; P16066; HEK293 GC-A cells, cGMP TR-FRET, EC30 ANP; 0% at EC30 ANP, 100% saturating ANP; activation, % at 10 µM; actives 0.14% (n = 370,000); in the data active = activation above about 40%
# Target sequence (P16066 whole entry, looked up): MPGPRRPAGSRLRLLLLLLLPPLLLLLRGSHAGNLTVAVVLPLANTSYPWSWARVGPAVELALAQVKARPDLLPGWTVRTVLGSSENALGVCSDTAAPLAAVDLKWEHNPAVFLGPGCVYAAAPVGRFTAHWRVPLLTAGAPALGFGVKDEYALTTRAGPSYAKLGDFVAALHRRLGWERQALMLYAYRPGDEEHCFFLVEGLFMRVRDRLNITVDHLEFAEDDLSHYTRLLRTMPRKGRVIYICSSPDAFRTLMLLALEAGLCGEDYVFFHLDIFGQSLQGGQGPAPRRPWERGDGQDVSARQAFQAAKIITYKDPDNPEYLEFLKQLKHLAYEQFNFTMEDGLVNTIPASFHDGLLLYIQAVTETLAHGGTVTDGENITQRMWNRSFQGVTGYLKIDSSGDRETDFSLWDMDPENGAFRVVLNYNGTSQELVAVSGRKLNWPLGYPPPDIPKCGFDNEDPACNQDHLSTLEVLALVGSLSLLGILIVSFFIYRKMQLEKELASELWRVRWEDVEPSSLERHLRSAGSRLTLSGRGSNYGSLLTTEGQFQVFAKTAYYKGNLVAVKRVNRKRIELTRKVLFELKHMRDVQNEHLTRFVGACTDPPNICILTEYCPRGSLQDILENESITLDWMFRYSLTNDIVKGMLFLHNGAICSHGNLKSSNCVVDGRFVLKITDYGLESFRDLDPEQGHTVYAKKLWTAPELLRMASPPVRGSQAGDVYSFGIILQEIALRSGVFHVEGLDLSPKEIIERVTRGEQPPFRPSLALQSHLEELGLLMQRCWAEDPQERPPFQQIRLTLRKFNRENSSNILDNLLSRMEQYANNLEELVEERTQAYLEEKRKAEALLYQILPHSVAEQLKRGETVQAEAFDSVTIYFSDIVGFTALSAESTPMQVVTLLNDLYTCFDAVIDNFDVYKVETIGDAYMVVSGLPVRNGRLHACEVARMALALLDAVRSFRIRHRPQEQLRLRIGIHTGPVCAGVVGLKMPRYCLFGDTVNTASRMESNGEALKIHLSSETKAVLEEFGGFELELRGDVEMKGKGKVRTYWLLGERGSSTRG
# aDG glyco act: alpha-DG glycosylation activation; activation, % at 10 µM; Pro5-aDG cells, alpha-DG glycosylation AlphaScreen (IIH6); 0% Pro5, 100% B10-LARGE cell signal; actives 0.22% (n = 360,000);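 active = activation of at least 8% versus controls, or a plate z-score of at least 8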;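 also: Pro5 are CHO cells carrying HIG-tagged alpha-DG that lacks glycosylation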
# NR3A LBD binder: modulators (binders) of human NR3A ligand-binding domain; NR3A LBD differential scanning fluorimetry, Tm shift; 0% = protein alone, 100% = glycine-bound protein; Tm shift relative to glycine control, % at 25 µM; actives 2.5% (n = 340,000);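 active = melting temperature shift of at least 10% of the positive control shift, at one fixed dose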
# Hep lipid drop: modulators of hepatic lipid droplet formation; actives 0.4% (n = 240,000); AML12 mouse hepatocytes, oleate lipid droplets, BODIPY imaging; inhibition, % at 6.5 µM;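 active = lipid droplet intensity inhibited by at least 50%, with more than 500 cells counted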
#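 Material – mouse AML12 hepatocyte cell line, fixed after treatment · Compound dosing – one dose, 6.5 µM compound · Times – compound with oleate, overnight · Measured by – Image-based BODIPY and DAPI two-channel analysis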
# Hep lipid conf: hepatic lipid droplet formation inhibition, confirmed; shares compounds with Hep lipid drop; AML12 mouse hepatocytes, BODIPY lipid droplet imaging; droplets induced with 100 µM oleic acid; inhibition, % at 5.2 µM; actives 65% (n = 870); AID 463183;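 active = inhibition of lipid droplet metric at least 50%, with more than 300 cells in each of four replicates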;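 also: plate controls were DMSO with oleic acid for no effect and 5 µM Triacsin-C for full effect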
# AML12 tox img: AML12 hepatocyte cytotoxicity (counter-screen) | shares compounds with Hep lipid drop | AML12 mouse hepatocytes, DAPI nuclear morphology cytotoxicity imaging; hits give high values; cells fed 100 µM oleate overnight | z-score at 5 µM | actives 3% (n = 870); in the data active = z-score above about 6.3;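 also: compound exposure lasted overnight at 37 °C before fixation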
# AML12 tox conf: confirmation of cytotoxicity in AML12 mouse hepatocytes. shares compounds with Hep lipid drop. AML12 mouse hepatocyte viability, ATP luminescence; cells loaded with 100 µM oleic acid. cytotoxicity, % at 50 µM. 530 tested, under 10 active. AID 463219;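 active = cytotoxicity above 50% in each of four replicates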;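 also: compound exposure lasted overnight at 37 °C before the ATP read; 0% = DMSO-treated cells and 100% = wells with no cells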
# aDG conf: alpha-DG glycosylation activation, confirmation. Pro5-aDG cells, IIH6 AlphaLISA; scaled to LARGE-overexpressing B10 cells as 100%. AID 651671. activation, % at 10 µM (by protocol). actives 17% (n = 600). shares compounds with aDG glyco act;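 active = activation of at least 7% in one or more replicates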;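 also: cells exposed to compound for two days before detection; 0% = DMSO-treated Pro5 cells and 100% = DMSO-treated B10-LARGE cells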
# The depositor's hits bear a star; x = no result shown. Sampled rows, rich in hits. Any-hit rate of the full collection: about 3%.
SMILES,JMJD2C inh,GC-B act,NPR1 activator,aDG glyco act,NR3A LBD binder,Hep lipid drop,aDG conf,others
COc1ccccc1[C@@H]1C(c2cccc(C)c2)=NN(c2ccc(Br)cc2)[C@H]1C(=O)N1CCOC1=O,x,3,-6,4.9*,-1,x,0,
Cc1ccc(S(=O)(=O)N[C@H](C(=O)OCC(=O)NC(=O)c2cccn2C)C(C)C)cc1,x,1,6,3.6*,-2,x,1,
N=c1scc(-c2ccccc2)n1/N=C/c1ccco1,9,0,-1,-1,2,54*,x,Hep lipid conf=26;AML12 tox img=-0.56
COc1ccc(-c2c(C)nn3c(C)cc(C)nc23)cc1,-11,-2,-5,0,0,0,x,
CCCn1cnc2c(Sc3c([N+](=O)[O-])ncn3C)nc(N)nc21,x,8,2,0,0,x,x,
COc1ccc(CCNC(=O)C2CC3Cn4c(nc5cc6ccccc6cc54)C3N2C)cc1 (stereo unspecified),-21,3,-2,0,-3,51*,x,Hep lipid conf=8;AML12 tox img=0.47
CCN(CC)Cc1cc(Oc2ccc(O)c(CN(CC)CC)c2)ccc1O,x,x,x,0,x,x,x,
NCC(=O)NCC(=O)NC[C@H]1O[C@@H](n2ccc(=O)[nH]c2=O)[C@H](O)[C@@H]1O,x,0,6,0,1,x,x,
COc1ccccc1CN=Cc1[nH]c2ccc(Br)c(Cl)c2c1O,3,-13,-9,5.8*,-1,-23,1,
COc1ccc(C2CC(c3ccccc3)=NN2c2ccc(S(N)(=O)=O)cc2)cc1 (stereo unspecified),0,2,9,2,-1,-2,x,
COc1ccc(/C=C2\CC3(OC(=O)c4ccc(F)cc4)CCCN2C3)cc1 (stereo unspecified),x,2,3,x,x,x,x,
CCc1ccc(C2c3[nH]c4ccccc4c3CCN2C(=O)CN2CCN(CC)CC2)cc1 (stereo unspecified),-7,0,11,8.0*,-17,28,13*,
CN(CC(=O)Nc1cccc(F)c1)C(=O)c1cccc(S(=O)(=O)N2CCN(c3ccccc3)CC2)c1,-9,7,0,8.0*,-4,-2,-1,
CCOC(=O)c1cc(-c2ccccc2)sc1NC(=O)COC(=O)c1cccc(S(N)(=O)=O)c1,-7,-6,-3,-1,3,20,x,
CN1CCc2c(sc(NC(=O)c3ccc(C(=O)c4ccccc4)cc3)c2C(N)=O)C1,-3,1,5,12*,-27,-1,2,
C=CCNC(=O)CSc1nc2c(c(=O)[nH]1)CCCC2,x,1,-1,x,x,x,x,
Cn1c(SCC(=O)Nc2ccccc2-c2ccccc2)nnc1-c1ccccc1,x,-3,-9,x,x,x,x,
Cc1cc(Cl)ccc1NC(=S)NCCN1CCOCC1,9,3,3,0,0,4,x,
O=C(CSc1cccs1)Nc1ccc(Cl)cc1,-6,-1,3,3.1*,-1,-3,-1,
CC(C)C[C@H]1COCCS(=O)(=O)N1Cc1ccccc1F,1,1,1,6.1*,-2,x,0,
COc1cccc(Cn2cc(COC(=O)N3CCCC3)nn2)c1,x,-1,3,x,x,x,x,
O=C(CN1CCOCC1)N1CCOCC1,x,1,-6,0,0,x,x,
O=C1Nc2ccccc2/C1=C/C(=O)c1cccs1,-10,4,13,0,0,10,x,
O=C(c1ccncc1)N1CC[C@H]2[C@H](CCCN2Cc2cc(F)cc(F)c2)C1,x,2,2,x,x,x,x,
N=c1n(CCN2CCOCC2)c2ccccc2n1CC(=O)c1ccc(Cl)c(Cl)c1,12,-5,-3,7.7*,-4,x,6.6*,
SMILES,JMJD2C inh,GC-B act,NPR1 activator,aDG glyco act,NR3A LBD binder,Hep lipid drop,aDG conf,others
O=C(Nc1ccccc1)c1ccccc1OCc1ccc(F)cc1,3,2,-2,3.8*,-11,-42,-1,
S=C(NCCC1=CCCCC1)Nc1ccc(Cl)cc1,4,1,1,5.9*,-14,-9,0,
CCN1CCc2c(sc(NC(=O)c3ccc(S(=O)(=O)N4CC(C)OC(C)C4)cc3)c2C(N)=O)C1 (stereo unspecified),-8,-3,0,17*,1,16,3,
COc1cccc(OC)c1C(=O)NC(=S)Nc1ccc2c(c1)OCCO2,44,-7,1,0,-1,1,x,
Cc1cc(C)nc(Nc2nc3ccccc3[nH]2)n1,3,6,5,0,-1,58*,x,Hep lipid conf=26;AML12 tox img=-0.94
OCC[C@@H]1C[C@H](O)[C@@H](O)[C@]2(Cc3ccccc3O2)O1,-1,x,x,0,-3,62*,x,Hep lipid conf=45;AML12 tox img=0.083
O=C(O)c1ccccc1C(=O)Nc1cccc([N+](=O)[O-])c1,1,0,6,0,-1,16,x,
O=C(Cc1cccc(NC(=O)C2CCCN(C(=O)C3CCCC3)C2)c1)Nc1ccc(C(=O)N2CCOCC2)cc1 (stereo unspecified),x,4,3,0,-3,x,x,
NCC12CC3CC(C1)CC(c1ccc(Br)cc1)(C3)C2,-17,-15,-61,0,2,10,x,
CN1CC2(Cc3c1ccc1ccccc31)C(=O)OC(C)(C)OC2=O,65,4,0,6.4*,0,x,-1,
CC1CCCC(C)N1C(=O)CSc1nnnn1Cc1ccccc1 (stereo unspecified),-5,4,2,5.6*,1,x,-1,
CN(CC(=O)Nc1ccc(S(=O)(=O)N2CCCC2)cc1)Cc1ccc(Cl)cc1Cl,-11,-3,-3,0,-11,-13,x,
CCOC(=O)CN(C(=O)CSc1nnc(CNc2ccc(F)cc2)n1CC)c1ccc(F)cc1,3,4,-4,5.2*,-4,0,0,
COc1ccc(-c2csc3nc(-c4ccc(C)cc4)oc(=O)c23)cc1OC,1,-4,10,0,-2,-4,x,
CC(NC(=O)[C@@H](C)NC(=O)[C@@H]1Cc2ccccc2CN1C(=O)OC(C)(C)C)c1ccccc1 (stereo partly specified),-7,3,0,0,-3,68*,x,Hep lipid conf=76*;AML12 tox img=-0.24;AML12 tox conf=13
